Data as given in ChEMBL document CHEMBL4364341, “Radiosensitization of Head and Neck Squamous Cell Carcinoma (HNSCC) by a Podophyllotoxin” (ACS Med Chem Lett, 2019).
The source made the active and inactive calls. The calls are words filed in the database; no cut-off is given here.

Columns and labels:
SCC-25 [1] = experiment: Synergistic antiproliferative activity against human SCC25 cells assessed as combination index at 5 uM preincubated for 1 hr followed by irradiation with 10 Gy IR and measured after 6 days by MTT assay; format: functional
Outline: (§1)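 SCC-25 cells grown in DMEM with 10% FBS at 37 °C, 5% CO2, seeded 1000 cells/well in 96-well plates and left 24 h. Drug in DMSO, diluted in complete medium, added 1 h before X-irradiation. A movable 5 mm lead shield gave 0, 2.5, 5 or 10 Gy on one plate. After 6 days, MTT readout at 570 nm. Combination index by Chou–Talalay from viability data.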

SCC-25 [2] = experiment: Synergistic antiproliferative activity against human SCC25 cells assessed as fractional inhibition at 5 uM preincubated for 1 hr followed by irradiation with 2.5 Gy IR and measured after 6 days by MTT assay (reference value: 0.011); format: functional
Outline: (§2)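 SCC-25 cells seeded 1000/well in 96-well plates in DMEM/10% FBS and left 24 h. Drug or vehicle added, then after 1 h X-irradiated to 2.5, 5 or 10 Gy on one plate using a shifted lead shield. Plates incubated 6 days, then MTT (0.5 mg/mL, 45 min), DMSO solubilisation, absorbance at 570 nm. Fractional inhibition = 1 − fraction of surviving cells.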

SCC-25 [3] = experiment: Antiproliferative activity against human SCC25 cells assessed as fractional inhibition at 0.5 uM after 6 days in absence of irradiation by MTT assay; format: functional
Outline: (§3)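 FaDu or SCC-25 cells were grown in DMEM with 10% FBS at 37 °C and 5% CO2. They were seeded at 1000 cells/well in 96-well plates for 24 h, then dosed with compound (fresh DMSO stock diluted in medium) or vehicle. After 1 h, X-rays were given with a sliding 5 mm lead shield, so one plate held 0, 2.5, 5 and 10 Gy columns. After 6 days, MTT (0.5 mg/mL, 45 min) was added, then DMSO, and A570 was read. Values were normalised to the unirradiated vehicle control. Fractional inhibition = 1 − surviving fraction.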

FaDu [4] = experiment: Antiproliferative activity against human FADU cells assessed as fractional inhibition at 0.005 uM after 6 days in absence of irradiation by MTT assay; format: functional; outline: as §3
SCC-25 [5] = experiment: Synergistic antiproliferative activity against human SCC25 cells assessed as fractional inhibition at 0.5 uM preincubated for 1 hr followed by irradiation with 2.5 Gy IR and measured after 6 days by MTT assay (reference value: 0.011); format: functional; outline: as §2
FaDu [6] = experiment: Synergistic induction of apoptosis in human FADU cells at 0.5 uM followed irradiation with 5Gy IR by annexin V FITC and propidium iodide staining based flow cytometry; format: functional, cell-based; conditions: TDE = time-dependent effect
Outline: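 FaDu or SCC-25 cells, untreated, given 5 Gy IR, drug, or both. Apoptotic cells measured by annexin V flow cytometry 48 h after treatment. Percentage compared with control by t test.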

FaDu [7] = experiment: Synergistic antiproliferative activity against human FADU cells assessed as fractional inhibition at 0.005 uM preincubated for 1 hr followed by irradiation with 5 Gy IR and measured after 6 days by MTT assay (reference value: 0.097); format: functional; outline: as §3
SCC-25 [8] = experiment: Synergistic antiproliferative activity against human SCC25 cells assessed as combination index at 0.5 uM preincubated for 1 hr followed by irradiation with 2.5 Gy IR and measured after 6 days by MTT assay; format: functional; outline: as §1
SCC-25 [9] = experiment: Inhibition of cell migration in human SCC25 cells at 0.5 uM incubated for 12 and 24 hrs by microscopic analysis; format: functional, cell-based
Outline: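 Scratch assay: 10^5 cells/well were grown to confluence in 12-well plates, with mitomycin C to block proliferation. Cells were treated with compound for 24 h, with or without 5 Gy IR, then scratched with a pipette tip, washed with PBS and given fresh medium. Imaging was at 0, 6, 12 and 24 h. % migration = gap decrease relative to the 0 h gap.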

FaDu [10] = experiment: Synergistic antiproliferative activity against human FADU cells assessed as combination index at 0.5 uM preincubated for 1 hr followed by irradiation with 5 Gy IR and measured after 6 days by MTT assay; format: functional
Outline: (§4)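 Combination index was calculated by the Chou–Talalay median-effect method from the 6-day MTT viability data of the single-plate compound/X-ray (2.5, 5, 10 Gy) design. CI < 1 denotes synergy, CI = 1 additivity and CI > 1 antagonism.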

SCC-25 [11] = experiment: Synergistic antiproliferative activity against human SCC25 cells assessed as fractional inhibition at 0.005 uM preincubated for 1 hr followed by irradiation with 5 Gy IR and measured after 6 days by MTT assay (reference value: 0.133); format: functional; outline: as §2
SCC-25 [12] = experiment: Synergistic antiproliferative activity against human SCC25 cells assessed as fractional inhibition at 0.005 uM preincubated for 1 hr followed by irradiation with 10 Gy IR and measured after 6 days by MTT assay (reference value: 0.347); format: functional; outline: as §2
FaDu [13] = experiment: Antiproliferative activity against human FADU cells assessed as fractional inhibition at 0.5 uM after 6 days in absence of irradiation by MTT assay; format: functional; outline: as §3
FaDu [14] = experiment: Synergistic antiproliferative activity against human FADU cells assessed as combination index at 0.05 uM preincubated for 1 hr followed by irradiation with 10 Gy IR and measured after 6 days by MTT assay; format: functional; outline: as §4
SCC-25 [15] = experiment: Synergistic induction of cell cycle arrest in human SCC25 cells at 0.5 uM followed by irradiation with 5Gy IR incubated for 6 hrs by propidium iodide staining based flow cytometry; format: functional
Outline: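 FaDu or SCC-25 cells, untreated, given 5 Gy IR, drug, or drug plus 5 Gy. Cell-cycle distribution by propidium iodide staining and flow cytometry at 6 h and 24 h after treatment. G0/G1, S and G2/M fractions compared with control by t test.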

[16] = molecular target: T1, Nuclear factor erythroid 2-related factor 2 (Homo sapiens) (UniProt Q16236); experiment: Synergistic inhibition of Nrf2 in human FADU cells at 0.5 uM followed by irradiation with 5 Gy IR incubated for 48 hrs by immunofluorescence analysis; format: cell-based
T1 sequence (whole entry): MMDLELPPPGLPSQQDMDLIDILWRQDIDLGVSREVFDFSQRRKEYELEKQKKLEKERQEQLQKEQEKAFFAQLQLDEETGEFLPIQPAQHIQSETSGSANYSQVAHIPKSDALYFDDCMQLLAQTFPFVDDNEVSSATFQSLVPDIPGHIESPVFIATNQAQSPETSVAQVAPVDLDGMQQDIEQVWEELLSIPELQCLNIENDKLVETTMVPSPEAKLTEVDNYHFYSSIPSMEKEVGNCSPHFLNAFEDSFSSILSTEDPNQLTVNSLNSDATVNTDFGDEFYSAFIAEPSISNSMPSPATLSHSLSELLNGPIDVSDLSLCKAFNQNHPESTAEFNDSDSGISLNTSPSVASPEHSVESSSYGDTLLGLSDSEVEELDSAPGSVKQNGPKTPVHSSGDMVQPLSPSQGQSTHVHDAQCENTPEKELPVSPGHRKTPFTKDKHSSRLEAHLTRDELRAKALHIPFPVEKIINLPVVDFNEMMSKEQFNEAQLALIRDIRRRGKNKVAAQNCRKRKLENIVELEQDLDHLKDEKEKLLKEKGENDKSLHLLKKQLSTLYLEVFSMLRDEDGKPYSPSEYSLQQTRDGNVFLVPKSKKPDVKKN

For COc1ccc2c(c1)N(CCO)C1=C(C(=O)OC1)C2c1ccccc1 (stereo unspecified), the CI (SCC-25 [1]) was 1.017, the “fractional inhibitory concentration index (FICI)” value (SCC-25 [2]) was 0.531 and the “fractional inhibitory concentration index (FICI)” value (SCC-25 [3]) was 0.361. The “fractional inhibitory concentration index (FICI)” value (FaDu [4]) was 0.145, the “fractional inhibitory concentration index (FICI)” value (SCC-25 [5]) was 0.452 and the Activity (FaDu [6]) was “Tde”. The “fractional inhibitory concentration index (FICI)” value (FaDu [7]) was 0.136, the CI (SCC-25 [8]) was 0.386 and the inhibition (SCC-25 [9]) was “inactive”. For the same compound, the CI (FaDu [10]) was 0.603, the “fractional inhibitory concentration index (FICI)” value (SCC-25 [11]) was 0.157 and the “fractional inhibitory concentration index (FICI)” value (SCC-25 [12]) was 0.388. For the same compound, the “fractional inhibitory concentration index (FICI)” value (FaDu [13]) was 0.264, the CI (FaDu [14]) was 0.572 and the Activity (SCC-25 [15]) was “inactive”. The inhibition [16] was “Active”.
